# ChEMBL document CHEMBL5058577, “EUbOPEN Chemogenomics Library 2 (Multiplex)” (2022)
# System: U2OS
# Test: Multiplex assay against U2OS
# Type: toxicity, cell-based
# Settings: human
# Summary of the method: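 Values for tubulin, mitochondrial-mass and membrane-permeability phenotypes are per cents of cells with healthy nuclei. These cells were identified by CellPathfinder machine-learning gating of live cells that had been stained at seeding with Hoechst33342, BioTracker Green Microtubule Cytoskeleton Dye, MitoTracker Red and Annexin V Alexa Fluor 680 and imaged on a CQ1 microscope at 37°C and 5% CO2 after compound addition. The gating first set Hoechst high-intensity objects apart from normal cells, then split normal cells into healthy, pyknosed or fragmented nuclei, and pyknosed cells into mitotic or apoptotic.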
# [1] = 12 h, 1 µM, compound concentration 1 uM, replicate 1
# [2] = 12 h, 1 µM, compound concentration 1 uM, replicate 2
# [3] = 12 h, 10 µM, compound concentration 10 uM, replicate 1
# [4] = 12 h, 10 µM, compound concentration 10 uM, replicate 2
# [5] = 24 h, 1 µM, compound concentration 1 uM, replicate 1
# [6] = 24 h, 1 µM, compound concentration 1 uM, replicate 2
# [7] = 24 h, 10 µM, compound concentration 10 uM, replicate 1
# [8] = 24 h, 10 µM, compound concentration 10 uM, replicate 2
# [9] = 48 h, 1 µM, compound concentration 1 uM, replicate 1
# [10] = 48 h, 1 µM, compound concentration 1 uM, replicate 2
# [11] = 48 h, 10 µM, compound concentration 10 uM, replicate 1
# [12] = 48 h, 10 µM, compound concentration 10 uM, replicate 2
smiles,measurement,setting,value
Cc1onc(-c2ccccc2Cl)c1C(=O)N(C)c1ccc(Cl)cc1,Population Apoptotic (%),[1],82%
same,Population Fragmented Nuclei (%),[1],26%
same,Population Healthy Nuclei (%),[1],67%
same,Population Hoechst High Intensity Objects (%),[1],0%
same,Population Membrane Permeable-Phenotype (%),[1],3%
same,Population Mitochondria Different-Phenotype (%),[1],2%
same,Population Mitotic Cells (%),[1],17%
same,Population Normal (%),[1],99%
same,Population Pyknosed Nuclei (%),[1],6%
same,Population Tubulin-Different-Phenotype (%),[1],1%
same,Total Cell Count,[1],277
same,Population Apoptotic (%),[2],78%
same,Population Fragmented Nuclei (%),[2],10%
same,Population Healthy Nuclei (%),[2],79%
same,Population Hoechst High Intensity Objects (%),[2],1%
same,Population Membrane Permeable-Phenotype (%),[2],4%
same,Population Mitochondria Different-Phenotype (%),[2],1%
same,Population Mitotic Cells (%),[2],21%
same,Population Normal (%),[2],98%
same,Population Pyknosed Nuclei (%),[2],10%
same,Population Tubulin-Different-Phenotype (%),[2],3%
same,Total Cell Count,[2],136
same,Population Apoptotic (%),[3],79%
same,Population Fragmented Nuclei (%),[3],28%
same,Population Healthy Nuclei (%),[3],58%
same,Population Hoechst High Intensity Objects (%),[3],4%
same,Population Membrane Permeable-Phenotype (%),[3],12%
same,Population Mitochondria Different-Phenotype (%),[3],5%
same,Population Mitotic Cells (%),[3],20%
same,Population Normal (%),[3],95%
same,Population Pyknosed Nuclei (%),[3],12%
same,Population Tubulin-Different-Phenotype (%),[3],5%
same,Total Cell Count,[3],244
same,Population Apoptotic (%),[4],77%
same,Population Fragmented Nuclei (%),[4],24%
same,Population Healthy Nuclei (%),[4],56%
same,Population Hoechst High Intensity Objects (%),[4],0%
same,Population Membrane Permeable-Phenotype (%),[4],7%
same,Population Mitochondria Different-Phenotype (%),[4],6%
same,Population Mitotic Cells (%),[4],22%
same,Population Normal (%),[4],99%
same,Population Pyknosed Nuclei (%),[4],19%
same,Population Tubulin-Different-Phenotype (%),[4],4%
same,Total Cell Count,[4],113
same,Population Apoptotic (%),[5],100%
same,Population Fragmented Nuclei (%),[5],23%
same,Population Healthy Nuclei (%),[5],70%
same,Population Hoechst High Intensity Objects (%),[5],0%
same,Population Membrane Permeable-Phenotype (%),[5],2%
same,Population Mitochondria Different-Phenotype (%),[5],2%
same,Population Mitotic Cells (%),[5],0%
same,Population Normal (%),[5],99%
same,Population Pyknosed Nuclei (%),[5],5%
same,Population Tubulin-Different-Phenotype (%),[5],0%
same,Total Cell Count,[5],328
same,Population Apoptotic (%),[6],83%
same,Population Fragmented Nuclei (%),[6],11%
same,Population Healthy Nuclei (%),[6],81%
same,Population Hoechst High Intensity Objects (%),[6],1%
same,Population Membrane Permeable-Phenotype (%),[6],4%
same,Population Mitochondria Different-Phenotype (%),[6],5%
same,Population Mitotic Cells (%),[6],16%
same,Population Normal (%),[6],98%
same,Population Pyknosed Nuclei (%),[6],7%
same,Population Tubulin-Different-Phenotype (%),[6],2%
same,Total Cell Count,[6],168
same,Population Apoptotic (%),[7],72%
same,Population Fragmented Nuclei (%),[7],26%
same,Population Healthy Nuclei (%),[7],62%
same,Population Hoechst High Intensity Objects (%),[7],3%
same,Population Membrane Permeable-Phenotype (%),[7],11%
same,Population Mitochondria Different-Phenotype (%),[7],6%
same,Population Mitotic Cells (%),[7],27%
same,Population Normal (%),[7],96%
same,Population Pyknosed Nuclei (%),[7],11%
same,Population Tubulin-Different-Phenotype (%),[7],4%
same,Total Cell Count,[7],299
same,Population Apoptotic (%),[8],64%
same,Population Fragmented Nuclei (%),[8],20%
same,Population Healthy Nuclei (%),[8],66%
same,Population Membrane Permeable-Phenotype (%),[8],8%
same,Population Mitochondria Different-Phenotype (%),[8],7%
same,Population Mitotic Cells (%),[8],35%
same,Population Pyknosed Nuclei (%),[8],13%
same,Population Tubulin-Different-Phenotype (%),[8],7%
same,Total Cell Count,[8],129
same,Population Apoptotic (%),[9],87%
same,Population Fragmented Nuclei (%),[9],16%
same,Population Healthy Nuclei (%),[9],75%
same,Population Hoechst High Intensity Objects (%),[9],2%
same,Population Membrane Permeable-Phenotype (%),[9],4%
same,Population Mitochondria Different-Phenotype (%),[9],3%
same,Population Mitotic Cells (%),[9],12%
same,Population Normal (%),[9],97%
same,Population Pyknosed Nuclei (%),[9],7%
same,Population Tubulin-Different-Phenotype (%),[9],2%
same,Total Cell Count,[9],450
same,Population Apoptotic (%),[10],89%
same,Population Fragmented Nuclei (%),[10],12%
same,Population Hoechst High Intensity Objects (%),[10],1%
same,Population Membrane Permeable-Phenotype (%),[10],1%
same,Population Mitochondria Different-Phenotype (%),[10],2%
same,Population Mitotic Cells (%),[10],10%
same,Population Normal (%),[10],98%
same,Population Pyknosed Nuclei (%),[10],11%
same,Population Tubulin-Different-Phenotype (%),[10],1%
same,Total Cell Count,[10],252
same,Population Apoptotic (%),[11],69%
same,Population Fragmented Nuclei (%),[11],22%
same,Population Healthy Nuclei (%),[11],67%
same,Population Hoechst High Intensity Objects (%),[11],3%
same,Population Membrane Permeable-Phenotype (%),[11],10%
same,Population Mitochondria Different-Phenotype (%),[11],5%
same,Population Mitotic Cells (%),[11],30%
same,Population Normal (%),[11],96%
same,Population Pyknosed Nuclei (%),[11],9%
same,Population Tubulin-Different-Phenotype (%),[11],4%
same,Total Cell Count,[11],413
same,Population Apoptotic (%),[12],90%
same,Population Fragmented Nuclei (%),[12],23%
same,Population Healthy Nuclei (%),[12],65%
same,Population Hoechst High Intensity Objects (%),[12],2%
same,Population Membrane Permeable-Phenotype (%),[12],9%
same,Population Mitotic Cells (%),[12],10%
same,Population Normal (%),[12],97%
same,Population Pyknosed Nuclei (%),[12],11%
same,Population Tubulin-Different-Phenotype (%),[12],3%
same,Total Cell Count,[12],182
